Key:
Escherichia coli [1] = assay: Antibacterial activity against acrB-deficient Escherichia coli MC4100 assessed as reduction in bacterial growth incubated for 6 to 8 hrs; assay type: functional, organism-based
HEK293 = assay: Cytotoxicity against HEK293 cells assessed as reduction in cell viability after 48 hrs by alamar blue assay; assay type: cell-based; settings: Homo sapiens, HEK293, 48 h
Staphylococcus aureus [2] = assay: Antibacterial activity against methicillin resistant Staphylococcus aureus subsp. aureus HPV107 (ATCC BAA-44) assessed as reduction in bacterial growth incubated for 6 to 8 hrs; assay type: functional, organism-based
Outline: (§1)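 Broth proliferation assay. S. aureus and MRSA grown in ATCC Medium 18, other pathogens in Brain Heart Infusion. Stagnant incubation at 37°C under breathable seal. OD600 read at mid-log (6-8 h) and corrected with bacteria-free baseline plates. EC50 by variable-slope nonlinear fit, at least triplicate.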

E. coli GroEL/ES [3] = molecular target: T1, E. coli GroEL/ES (Escherichia coli, UniProt P0A6F5); assay: Inhibition of Escherichia coli GroEL/GroES using Escherichia coli GroEL expressed in Escherichia coli DH5alpha cells and Escherichia coli GroES expressed in Escherichia coli BL21(DE3) cells assessed as reduction in denatured pig heart MDH ATPase activity by malachite green dye based assay
T1 sequence (P0A6F5 whole entry, looked up): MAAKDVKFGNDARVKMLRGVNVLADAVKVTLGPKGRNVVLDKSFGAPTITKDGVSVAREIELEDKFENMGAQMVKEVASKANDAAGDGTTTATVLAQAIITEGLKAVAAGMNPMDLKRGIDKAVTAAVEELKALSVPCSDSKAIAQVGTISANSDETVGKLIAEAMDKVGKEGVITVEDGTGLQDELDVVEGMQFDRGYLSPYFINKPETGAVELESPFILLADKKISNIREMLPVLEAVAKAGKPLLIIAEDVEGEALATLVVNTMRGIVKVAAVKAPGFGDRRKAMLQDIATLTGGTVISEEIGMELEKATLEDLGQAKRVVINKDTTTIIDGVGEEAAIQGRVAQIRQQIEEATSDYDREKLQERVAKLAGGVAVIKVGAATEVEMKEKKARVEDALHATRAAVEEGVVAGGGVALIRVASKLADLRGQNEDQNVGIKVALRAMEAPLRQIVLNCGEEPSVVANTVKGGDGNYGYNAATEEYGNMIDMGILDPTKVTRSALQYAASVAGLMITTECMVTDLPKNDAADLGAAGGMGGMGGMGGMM

Enterobacter cloacae = assay: Antibacterial activity against multidrug resistant Enterobacter cloacae subsp. cloacae CDC 442-68 (ATCC 13047) assessed as reduction in bacterial growth incubated for 6 to 8 hrs; assay type: functional, organism-based; outline: as §1
Bacillus subtilis = assay: Antibacterial activity against Bacillus subtilis 168 assessed as reduction in bacterial growth incubated for 6 to 8 hrs; assay type: functional, organism-based; settings: subsp. subtilis str. 168
[4] = test system: Klebsiella pneumoniae subsp. pneumoniae; assay: Antibacterial activity against multidrug resistant Klebsiella pneumoniae subsp. pneumoniae NCTC 9633 (ATCC 13883) assessed as reduction in bacterial growth incubated for 6 to 8 hrs; assay type: functional, organism-based; outline: as §1
Enterococcus faecium = assay: Antibacterial activity against multidrug resistant Enterococcus faecium NCTC 7171 (ATCC 19434) assessed as reduction in bacterial growth incubated for 6 to 8 hrs; assay type: functional, organism-based; outline: as §1
[5] = Cytotoxicity against human THLE3 cells assessed as reduction in cell viability after 48 hrs by alamar blue assay; assay type: cell-based; settings: THLE3, 48 h
HSP60/HSP10 [6] = molecular target: T2, HSP60/HSP10 (Homo sapiens, UniProt P10809); assay: Inhibition of human HSP60/HSP10 expressed in Escherichia coli Rosetta2(DE3) cells assessed as inhibition of denatured pig heart MDH refolding by measuring reduction in NADH production incubated for 60 mins by micro plate reader analysis
T2 sequence (P10809 whole entry): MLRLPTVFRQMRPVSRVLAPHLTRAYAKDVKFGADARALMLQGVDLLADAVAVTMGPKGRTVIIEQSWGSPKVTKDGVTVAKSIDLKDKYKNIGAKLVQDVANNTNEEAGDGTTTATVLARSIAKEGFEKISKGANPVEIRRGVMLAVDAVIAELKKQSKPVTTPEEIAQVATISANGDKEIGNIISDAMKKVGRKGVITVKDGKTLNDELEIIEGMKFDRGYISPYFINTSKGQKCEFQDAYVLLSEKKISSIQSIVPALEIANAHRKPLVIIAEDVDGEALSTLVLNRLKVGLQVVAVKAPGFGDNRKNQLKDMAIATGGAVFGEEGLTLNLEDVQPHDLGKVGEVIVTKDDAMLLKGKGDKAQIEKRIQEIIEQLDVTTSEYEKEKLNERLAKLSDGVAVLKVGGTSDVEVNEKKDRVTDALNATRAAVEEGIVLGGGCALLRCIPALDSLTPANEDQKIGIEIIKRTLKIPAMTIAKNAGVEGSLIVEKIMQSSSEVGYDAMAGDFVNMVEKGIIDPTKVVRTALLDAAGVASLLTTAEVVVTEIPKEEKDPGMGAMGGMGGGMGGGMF
T2 sequence (P61604 whole entry, further chain): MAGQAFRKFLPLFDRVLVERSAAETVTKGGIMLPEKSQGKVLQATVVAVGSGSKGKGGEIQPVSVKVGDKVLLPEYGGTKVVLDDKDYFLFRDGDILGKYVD
Outline: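 Pig heart MDH was denatured in guanidine-HCl (dMDH) and complexed with HSP60, then HSP10, in Tris pH 7.4/KCl/MgCl2/DTT buffer. EDTA quench (100 mM final); refolded MDH activity was followed with mesoxalate/NADH at 340 nm.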

E. coli GroEL/ES [7] = molecular target: T1, E. coli GroEL/ES; assay: Inhibition of Escherichia coli GroEL/GroES using Escherichia coli GroEL expressed in Escherichia coli DH5alpha cells and Escherichia coli GroES expressed in Escherichia coli BL21(DE3) cells assessed as reduction in native refolded rhodanese-mediated thiocyanate production by micro plate reader analysis
Pseudomonas aeruginosa = assay: Antibacterial activity against multidrug resistant Pseudomonas aeruginosa NCTC 10332 (ATCC 10145) assessed as reduction in bacterial growth incubated for 6 to 8 hrs; assay type: functional, organism-based; outline: as §1
E. coli GroEL/ES [8] = molecular target: T1, E. coli GroEL/ES; assay: (§2) Inhibition of Escherichia coli GroEL/GroES using Escherichia coli GroEL expressed in Escherichia coli DH5alpha cells and Escherichia coli GroES expressed in Escherichia coli BL21(DE3) cells assessed as inhibition of denatured pig heart MDH refolding by measuring reduction in NADH production incubated for 60 mins by micro plate reader analysis
Outline: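 Denatured MDH (guanidine-HCl/DTT, 30 min RT) bound to GroEL with GroES in Tris pH 7.4, KCl, MgCl2, DTT buffer. 60 min at 37°C, EDTA quench to 100 mM. Refolded MDH activity read with mesoxalate/NADH at 340 nm. Log-averaged IC50 from replicates.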

E. coli GroEL/ES [9] = molecular target: T1, E. coli GroEL/ES; assay: Inhibition of Escherichia coli GroEL/GroES using Escherichia coli GroEL expressed in Escherichia coli DH5alpha cells and Escherichia coli GroES expressed in Escherichia coli BL21(DE3) cells assessed as reduction in pig heart native refolded MDH-mediated NADH production by micro plate reader analysis
Outline: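 Native MDH counter-screen. GroEL/ES-dMDH refolding run 60 min at 37°C, then EDTA-quenched without compound. IC50 averaged from at least triplicate.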

Escherichia coli [10] = assay: Antibacterial activity against Escherichia coli DH5alpha assessed as reduction in bacterial growth incubated for 6 to 8 hrs; assay type: functional, organism-based; settings: DH5[alpha]
HSP60/HSP10 [11] = molecular target: T2, HSP60/HSP10; assay: Inhibition of human HSP60/HSP10 expressed in Escherichia coli Rosetta2(DE3) cells assessed as reduction in denatured pig heart MDH ATPase activity by malachite green dye based assay
Escherichia coli [12] = assay: Antibacterial activity against Escherichia coli SM101 assessed as reduction in bacterial growth incubated for 12 hrs by UV-Vis spectrophotometric analysis; assay type: functional, organism-based; settings: SM101, 12 h
Acinetobacter baumannii = assay: Antibacterial activity against multidrug resistant Acinetobacter baumannii 2208 (ATCC 19606) assessed as reduction in bacterial growth incubated for 6 to 8 hrs; assay type: functional; outline: as §1
E. coli GroEL/ES [13] = molecular target: T1, E. coli GroEL/ES; assay: as §2, with “rhodanese” for “pig heart MDH”, “thiocyanate” for “NADH”
Outline: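 Urea-denatured rhodanese bound to GroEL/GroES in folding buffer containing thiosulfate. After 60 min at 37°C, thiocyanate reaction (KCN, thiosulfate, phosphate) run, then formaldehyde quench and ferric nitrate added. Fe(SCN)3 read at 460 nm after 15 min RT, with protein-free baseline plates.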

Staphylococcus aureus [14] = assay: Antibacterial activity against methicillin susceptible Staphylococcus aureus subsp. aureus Seattle 1945 (ATCC 25923) assessed as reduction in bacterial growth incubated for 6 to 8 hrs

Compound | EC50 (Escherichia coli [1]) [µM] | EC50 (HEK293) [µM] | EC50 (Staphylococcus aureus [2]) [µM] | IC50 (E. coli GroEL/ES [3]) [µM] | EC50 (Enterobacter cloacae) [µM] | EC50 (Bacillus subtilis) [µM] | EC50 [4] [µM] | EC50 (Enterococcus faecium) [µM] | EC50 [5] [µM] | IC50 (HSP60/HSP10 [6]) [µM] | IC50 (E. coli GroEL/ES [7]) [µM] | EC50 (Pseudomonas aeruginosa) [µM] | IC50 (E. coli GroEL/ES [8]) [µM] | IC50 (E. coli GroEL/ES [9]) [µM] | EC50 (Escherichia coli [10]) [µM] | IC50 (HSP60/HSP10 [11]) [µM] | EC50 (Escherichia coli [12]) [µM] | EC50 (Acinetobacter baumannii) [µM] | IC50 (E. coli GroEL/ES [13]) [µM] | EC50 (Staphylococcus aureus [14]) [µM]
O=C1/C(=C/c2ccc(O)c(O)c2)SC(=S)N1c1ccc(O)cc1 | 92 | 23 | 9.1 | > 250 | > 100 | 25 | > 100 | 90 | 16 | 4.9 | 14 | > 100 | 0.69 | > 62.5 | > 100 | > 250 | 27 | 58 | 0.58 | 14
COC(=O)c1ccc(-c2ccc(/C=C3/SC(=S)NC3=O)o2)cc1 | > 100 | 44 | 1.5 | > 250 | > 100 | 16 | > 100 | > 100 | 41 | 16 | 8.1 | > 100 | 4.8 | > 62.5 | > 100 | > 250 | 7.6 | > 100 | 3 | 13
O=C(Nc1cc([N+](=O)[O-])ccc1O)c1ccc2c(c1)C(=O)N(Cc1ccccc1)C2=O | > 100 | > 100 | 15 | 187 | > 100 | > 100 | > 100 | > 100 | > 100 | 38 | > 100 | 85 | 24 | > 62.5 | > 100 | > 250 | > 100 | > 100 | 28 | > 100
Nc1nnc(SCC(=O)c2ccc(-c3ccccc3)cc2)s1 | > 100 | > 100 | > 100 | 107 | > 100 | > 100 | > 100 | > 100 | > 100 | > 100 | – | > 100 | – | > 62.5 | > 100 | > 250 | > 100 | > 100 | 79 | > 100
Cc1ccc(S(=O)(=O)Nc2ccc(-c3nc4ccc(NS(=O)(=O)c5ccc(C)cc5)cc4[nH]3)cc2)cc1 | > 100 | 34 | > 100 | 119 | > 100 | > 100 | > 100 | > 100 | 29 | 89 | > 100 | > 100 | 7.5 | > 62.5 | > 100 | 106 | > 100 | > 100 | 30 | > 100
O=C(CC1Nc2cccc3cccc(c23)NC1=O)Nc1cccc([N+](=O)[O-])c1 (stereo not drawn) | > 100 | 62 | 54 | 217 | > 100 | 72 | > 100 | 15 | 61 | > 100 | 10 | > 100 | 42 | > 62.5 | > 100 | > 250 | 68 | > 100 | 11 | 84
